Ecoli rRNA inh = inhibits bacterial ribosomal RNA function over humanized ribosomes. E. coli WT GFP vs humanized-ribosome RFP mutants, fluorescence, 24 h; active compounds read low; DMSO median 0, no signal -100. GFP signal change (wild-type ribosome), % (concentration not given with the values). 350,000 tested, 1.6% active. AID 720706;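 active = significant combined selectivity score with lowered wild-type GFP, culture density cut under 30%, mutant RFP and density less affected; inactive = any of these conditions unmet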
EWS-Fli block = EWS/Fli transcriptional activity inhibition. A673 NR0B1-luciferase reporter, viability-normalised. inhibition, % at 12.6 µM. 350,000 tested, 0.67% active. AID 651661;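 active = mean inhibition of at least 50% after viability correction, with every replicate also passing that limit; inconclusive = mean reaches 50% but only one of two replicates passes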;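 also: firefly luciferase signal divided by Alamar Blue viability fluorescence both relative to DMSO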
E-selectin induc = E-selectin induction on HUVECs | AID 686992 | activation, % at 7.58 µM | HUVEC E-selectin immunofluorescence imaging; normalized: neutral wells 0, TNF-alpha wells 100 | 260,000 tested, 0.37% active | P16581;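 active = mean E-selectin-positive cell signal at least 10% of the positive control, reached in at least 60% of replicates, without over 20% cell loss; inconclusive = no rule given, readout overlaps actives, possibly toxicity-flagged; inactive = the rest, including those meeting only one limit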
Target sequence (P16581 whole entry, looked up): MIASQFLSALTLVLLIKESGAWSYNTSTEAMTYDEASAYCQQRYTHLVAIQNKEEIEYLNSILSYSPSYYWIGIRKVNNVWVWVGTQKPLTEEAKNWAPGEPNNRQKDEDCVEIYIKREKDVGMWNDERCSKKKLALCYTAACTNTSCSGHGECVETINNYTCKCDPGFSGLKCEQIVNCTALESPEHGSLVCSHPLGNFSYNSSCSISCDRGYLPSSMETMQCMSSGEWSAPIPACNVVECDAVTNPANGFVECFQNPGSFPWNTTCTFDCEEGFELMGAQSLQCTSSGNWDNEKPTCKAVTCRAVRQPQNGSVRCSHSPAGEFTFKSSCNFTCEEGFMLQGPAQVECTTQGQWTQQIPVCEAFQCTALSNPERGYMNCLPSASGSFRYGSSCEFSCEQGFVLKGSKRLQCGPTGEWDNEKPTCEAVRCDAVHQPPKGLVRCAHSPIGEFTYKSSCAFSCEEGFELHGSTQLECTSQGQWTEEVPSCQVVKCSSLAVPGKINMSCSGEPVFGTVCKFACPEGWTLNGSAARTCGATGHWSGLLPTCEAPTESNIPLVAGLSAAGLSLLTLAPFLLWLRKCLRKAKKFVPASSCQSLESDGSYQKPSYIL
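Test system – human umbilical vein endothelial cells (HUVEC), E-selectin induction · Input – 3,000 HUVEC seeded per well · Buffer or medium – EGM-2, gelatin · Compound dosing – single-point compound dose · Detection – immunofluorescence imaging · Measure – percent E-selectin-positive cells · Controls – TNF-alpha high, DMSO low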
LGR2 inh = blocks bursicon-induced cAMP signaling via Drosophila LGR2; HEK293 LGR2, CRE-luciferase, bursicon-stimulated, 4 h; 380,000 tested, 0.35% active; inhibition, % at 9.99 µM; AID 720647;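 active = drop in luminescence signal, shown as inhibition above about 50% in the replicate tests, limit read from the data, passing the limit was not always enough; inconclusive = probably only some replicates passing the limit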;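 also: agonist challenge used bursicon conditioned medium at about half maximal strength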
Starred values were filed as active, the others as inactive; u = inconclusive; x = no result shown. This is a sample that favours compounds with a hit; in the whole collection about 2.4% have one here.

SMILES	Ecoli rRNA inh	EWS-Fli block	E-selectin induc	LGR2 inh
C[C@@H]1CCCCO[C@H](CN(C)C(=O)c2ccncc2)[C@H](C)CN([C@@H](C)CO)C(=O)c2cc(NC(=O)Cc3ccccc3)ccc2O1	0.7	-1.2	x	-1.0
COc1ccc2c3c(n(C)c2c1)[C@@H](CO)N(CC1CC1)CC31CCN(S(=O)(=O)c2cccs2)CC1	-3.1	x	x	x
O=C(O)c1ccc(N/N=C/c2cc3c(cc2[N+](=O)[O-])OCO3)cc1	-3.2	-4.1	0.9	-24.4
CCCN1C[C@H](C)[C@H](OC)CN(C)C(=O)c2ccc(NC(=O)c3ccccc3)cc2OC[C@H]1C	1.6	3.9	0.3	4.0
C[C@@H]1CC=CC[C@@H](c2cccc(Cl)c2)NC(=O)[C@@H](C)N(C)C(=O)c2ccccc2O1 (mixture of isomers)	-55.8	x	x	x
COCCOC(=O)c1[nH]c2c(c1C)C(=O)CC(c1cccs1)C2 (stereo not given)	-5.8	60.7*	x	-2.1
COC(=O)c1c(N)sc(C(=O)NCCc2ccccc2)c1C	-8.5	83.3*	0.7	98.0*
COc1cc(CCC(=O)OCC(=O)Nc2ccccc2C#N)cc(OC)c1OC	9.3	-1.5	458.4*	0.0
O=C(N[C@H]1CC[C@H](CCn2cc(Cc3ccccc3)nn2)O[C@H]1CO)c1cnccn1	1.5	-0.5	-0.2	-3.4
O=C(C[C@H]1C[C@@H]2c3cc(NC(=O)c4ccc5c(c4)OCO5)ccc3O[C@@H]2[C@@H](CO)O1)NCCc1ccccc1	-5.0	-1.1	0.1	17.2
Cc1ccc(Nc2nc(N)nc(CCl)n2)cc1	-0.8	71.1*	0.3	-46.1
N#C/C(=C\c1ccc(OCc2ccc(C(=O)O)cc2)cc1)C(=O)N1CCOCC1	8.7	81.0*	-0.2	80.2*
O=C(Nc1ccccc1Cl)C1CCCN(c2ncnc3c2nc2n3CCCCC2)C1 (stereo not given)	-30.0*	x	x	12.7
CCc1ccc2nc(N(CCCN(C)C)C(=O)c3ccc(S(=O)(=O)N4CCc5ccccc5C4)cc3)sc2c1	-25.1*	x	-1.5	2.0
O=[N+]([O-])CC(c1ccc(F)cc1)c1c[nH]c2ccccc12 (stereo not given)	-8.0	55.1*	x	22.4
COc1ccc2c3c([nH]c2c1)[C@H](CO)N(Cc1cc(F)ccc1F)CC31CCN(C(=O)C2CCC2)CC1	1.7	18.9	-0.6	-7.3
C[C@@H]1CN([C@@H](C)CO)C(=O)c2cccc(NC(=O)Nc3ccccc3)c2O[C@@H]1CN(C)S(=O)(=O)c1ccc(Cl)cc1	-24.8*	3.2	0.5	-1.0
CCN(C(=O)COC(=O)c1ccc([N+](=O)[O-])o1)c1cccc2ccccc12	-19.5*	1.3	0.1	11.4
C[C@H]1CN([C@@H](C)CO)C(=O)c2cc(NC(=O)NC3CCCCC3)ccc2O[C@@H]1CN(C)S(=O)(=O)c1ccc(Cl)cc1	4.0	2.8	449.2*	5.6
C[C@@H]1CN([C@H](C)CO)S(=O)(=O)c2ccc(-c3cncnc3)cc2O[C@@H]1CN(C)C(=O)CC1CC1	1.3	-2.2	1.1	0.9
CCOc1nc(-c2ccccc2O)nc2ccccc12	4.6	4.5	x	-20.7
C[C@@H]1CN([C@H](C)CO)C(=O)c2cc(NC(=O)CCCCCC(=O)Nc3ccccc3N)ccc2O[C@@H]1CN(C)S(=O)(=O)c1ccc(F)cc1	-7.5	x	-1.6	-7.1
COC(=O)c1ccc(NCc2c(O)ccc(O)c2Br)cc1Cl	-8.6	72.3*	0.2	-37.7
COc1ccc(/C=C/C(=O)Nc2ccccc2C(=O)O)cc1OC	x	40.5	1.3	81.4*
COc1nc(OC)nc(Oc2ccc(Cl)cc2[N+](=O)[O-])n1	5.6	5.1	-0.3	-8.9
SMILES	Ecoli rRNA inh	EWS-Fli block	E-selectin induc	LGR2 inh
Cc1cccc(-c2nnc(-c3cccc4ccccc34)o2)c1	0.0	-4.1	0.6	-24.8
O=C(N/N=C/c1ccccn1)c1cccs1	-24.2*	-2.3	-1.2	-7.3
COc1ccccc1NS(=O)(=O)c1ccc(-c2cnc(C3CC3)o2)cc1	-14.3	x	0.2	-24.9
COc1ccc(CC(=O)O/N=C(\N)c2ccncc2)cc1	-5.9	9.5	-0.1	-10.4
COc1ccc2c3c(n(C)c2c1)[C@@H](CO)N(C(=O)C1CC1)CC31CN(C(=O)Nc2cccc(F)c2)C1	-3.8	3.6	1.3	-23.8
Cc1noc(C)c1NC(=O)N(C)C[C@H]1Oc2ncc(C#CC3CCCC3)cc2C(=O)N([C@@H](C)CO)C[C@@H]1C	3.7	-6.9	-1.5	-17.6
CC(C)NC(=O)Nc1cccc2c1O[C@H](CN(C)Cc1ccncc1)[C@@H](C)CN([C@H](C)CO)C2=O	-0.9	12.8	80.6*	x
N#C[C@@H]1[C@H](c2ccc(C#Cc3cccc(F)c3)cc2)[C@@H](CO)N1C(=O)C1CCC1	-55.4	15.4	-0.2	71.8*
O=C(O)c1[nH]c2ccc(Br)cc2c1CCN1C(=O)c2cccc([N+](=O)[O-])c2C1=O	-28.2*	-3.6	-0.1	7.0
C[C@H](CO)N1C[C@H](C)[C@H](CN(C)C)OCCCC[C@H](C)Oc2ccc(NS(=O)(=O)c3ccccc3)cc2C1=O	3.6	-4.3	-0.1	3.4
CC(Sc1nc(O)c(-c2ccccc2)c(=O)[nH]1)C(=O)Nc1ccc(Cl)cc1 (stereo not given)	-23.9*	4.0	x	0.6
Cc1ccc(CNC(=O)c2ccc(N(C)S(=O)(=O)c3ccccc3)cc2)cc1	-33.0*	6.1	-0.3	-7.7
COC(=O)c1[nH]c2c(c1C)C(=O)CC(c1ccc(OC)c(OC)c1)C2 (stereo not given)	3.1	6.8	-0.3	29.1
Cc1noc(C)c1NC(=O)N(C)C[C@@H]1OCCCC[C@@H](C)Oc2ccc(NC(=O)Nc3ccc4c(c3)OCO4)cc2C(=O)N([C@@H](C)CO)C[C@H]1C	-1.5	-0.9	0.0	-17.5
O=C(NCCc1ccccc1)C1C(=O)Nc2ccccc2C(=O)N1C1CCCCC1 (stereo not given)	24.0	-6.5	207.3*	-15.7
C[C@H](CO)N1C[C@H](C)[C@@H](CN(C)Cc2ccc(Oc3ccccc3)cc2)Oc2ccc(NC(=O)Nc3ccc(C(F)(F)F)cc3)cc2C1=O	2.2	-1.1	272.7*	3.6
Cc1cc(C)cc(NC(=O)Cc2ccc(NC3=NC4CS(=O)(=O)CC4S3)cc2)c1 (stereo not given)	7.6	-5.0	51.0*	-2.6
CCCSc1nc2c(cnn2-c2ccccc2)c(=O)n1N	-19.0*	-56.2	x	-33.8
CCC(=O)N(C)C[C@@H]1Oc2cc(/C=C/c3ccccc3)ccc2S(=O)(=O)N([C@@H](C)CO)C[C@@H]1C	-18.7	4.5	-0.2	6.4
CC1=NN(c2ccc(C)c(C)c2)C(=O)/C1=C\C=C\c1ccc([N+](=O)[O-])o1	x	66.9*	x	x
Cc1c(CC(=O)NCCC(=O)O)c(=O)oc2cc3occ(-c4ccccc4)c3cc12	-21.9	16.0	40.1*	-15.7
N#Cc1ccsc1NC(=O)CSc1nnnn1-c1ccc(O)cc1	-25.5*	-12.7	5.6	-27.2
CCOCCCn1c(SCc2nc3ccccc3s2)nc2ccccc2c1=O	x	-35.8	0.1	u
O=C(CCN1C(=O)c2ccccc2S1(=O)=O)Nc1cccc(F)c1	2.9	-6.0	-0.1	9.0
